Laboratory results from ChEMBL document CHEMBL1165950, “Design and synthesis of new potent anticancer pyrazoles with high FLT3 kinase inhibitory selectivity” (Bioorg Med Chem, 2010).

Tests used:
Assay type in all cases: functional
[1] = tested on: MCF7; assay: Cytotoxicity against human MCF7 cells assessed as cell growth at 10 uM; conditions: read-out: Activity
Outline: (§1)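 NCI-60 screen: cells grown in RPMI 1640 with 5% FBS and 2 mM L-glutamine, plated at 5000–40,000 cells/well according to doubling time, and preincubated 24 h at 37 °C, 5% CO2. The single 10 µM dose (DMSO stock) was added, then incubated 48 h. Cells were TCA-fixed and stained with 0.4% SRB, read at 515 nm, and growth % calculated against time-zero and control plates.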

[2] = tested on: MDA-MB-231; assay: Cytotoxicity against human MDA-MB-231 cells assessed as cell growth at 10 uM; conditions: read-out: Activity; outline: as §1
[3] = Cytotoxicity against human Hs 578T cells assessed as cell growth at 10 uM; conditions: read-out: Activity
Outline: (§2)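 Single-dose NCI-60 screen at 10 µM. Cells were grown in RPMI 1640 with 5% FBS and 2 mM L-glutamine, then treated for 48 h at 37 °C. Protein was measured by SRB staining with absorbance at 515 nm. Percentage growth was recorded, and inhibition percentage was calculated as 100 minus growth percentage.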

[4] = tested on: BT-549; assay: Cytotoxicity against human BT549 cells assessed as cell growth at 10 uM; conditions: read-out: Activity; outline: as §2
[5] = tested on: T47D; assay: Cytotoxicity against human T47D cells assessed as cell growth at 10 uM; conditions: read-out: Activity; outline: as §1
[6] = tested on: MDA-MB-468; assay: Cytotoxicity against human MDA-MB-468 cells assessed as cell growth at 10 uM; conditions: read-out: Activity; outline: as §1
[7] = Growth inhibition of human NCI60 cells at 10 uM after 48 hrs by sulforhodamine B assay relative to control; conditions: NCI60, 48 h, read-out: GI
Outline: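 Single-dose NCI screen at 10 µM across the 60-line panel, 48 h exposure at 37 °C after a 24 h preincubation. Adherent cells were fixed with cold TCA and stained with 0.4% SRB, and absorbance was read at 515 nm. Inhibition % was taken as 100 minus growth %, and the mean across all lines was reported.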

[8] = tested on: CCRF-CEM; assay: Cytotoxicity against human CCRF-CEM cells assessed as cell growth at 10 uM; conditions: read-out: Activity; outline: as §2
[9] = tested on: HL-60(TB); assay: Cytotoxicity against human HL-60(TB) cells assessed as cell growth at 10 uM; conditions: read-out: Activity
Outline: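 NCI 60-cell panel screen at a single concentration of 10 µM. Cells are grown in RPMI 1640 with 5% FBS and 2 mM L-glutamine and read by SRB protein staining at 515 nm. Percent growth is measured relative to time-zero and untreated controls; inhibition % is 100 minus growth %.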

[10] = tested on: K562; assay: Cytotoxicity against human K562 cells assessed as cell growth at 10 uM; conditions: read-out: Activity; outline: as §2
[11] = tested on: MOLT-4; assay: Cytotoxicity against human MOLT4 cells assessed as cell growth at 10 uM; conditions: read-out: Activity; outline: as §1
[12] = Cytotoxicity against human […] cells assessed as cell growth at 10 uM; conditions: read-out: Activity; outline: as §1
[13] = tested on: SR; assay: Cytotoxicity against human SR cells assessed as cell growth at 10 uM; conditions: read-out: Activity; outline: as §1
[14] = tested on: A549; assay: Cytotoxicity against human A549 cells assessed as cell growth at 10 uM; conditions: read-out: Activity; outline: as §2
[15] = tested on: EKVX; assay: Cytotoxicity against human EKVX cells assessed as cell growth at 10 uM; conditions: read-out: Activity; outline: as §2
[16] = tested on: HOP-62; assay: Cytotoxicity against human HOP62 cells assessed as cell growth at 10 uM; conditions: read-out: Activity; outline: as §2
[17] = tested on: HOP-92; assay: Cytotoxicity against human HOP92 cells assessed as cell growth at 10 uM; conditions: read-out: Activity; outline: as §2
[18] = tested on: NCI-H226; assay: Cytotoxicity against human NCI-H226 cells assessed as cell growth at 10 uM; conditions: read-out: Activity; outline: as §1
[19] = tested on: NCI-H23; assay: Cytotoxicity against human NCI-H23 cells assessed as cell growth at 10 uM; conditions: read-out: Activity; outline: as §1
[20] = tested on: NCI-H322M; assay: Cytotoxicity against human NCI-H322M cells assessed as cell growth at 10 uM; conditions: read-out: Activity; outline: as §1
[21] = tested on: NCI-H460; assay: Cytotoxicity against human NCI-H460 cells assessed as cell growth at 10 uM; conditions: read-out: Activity; outline: as §1
[22] = tested on: NCI-H522; assay: Cytotoxicity against human NCI-H522 cells assessed as cell growth at 10 uM; conditions: read-out: Activity; outline: as §1
[23] = tested on: COLO 205; assay: Cytotoxicity against human COLO205 cells assessed as cell growth at 10 uM; conditions: read-out: Activity; outline: as §2
[24] = tested on: HCC 2998; assay: Cytotoxicity against human HCC2998 cells assessed as cell growth at 10 uM; conditions: read-out: Activity; outline: as §2
[25] = tested on: HCT-116; assay: Cytotoxicity against human HCT116 cells assessed as cell growth at 10 uM; conditions: read-out: Activity; outline: as §2
[26] = tested on: HCT-15; assay: Cytotoxicity against human HCT15 cells assessed as cell growth at 10 uM; conditions: read-out: Activity; outline: as §2
[27] = tested on: HT-29; assay: Cytotoxicity against human HT-29 cells assessed as cell growth at 10 uM; conditions: read-out: Activity; outline: as §2
[28] = tested on: KM12; assay: Cytotoxicity against human KM12 cells assessed as cell growth at 10 uM; conditions: read-out: Activity; outline: as §1
[29] = tested on: SW-620; assay: Cytotoxicity against human SW620 cells assessed as cell growth at 10 uM; conditions: read-out: Activity; outline: as §1
[30] = tested on: SF-268; assay: Cytotoxicity against human SF268 cells assessed as cell growth at 10 uM; conditions: read-out: Activity; outline: as §1
[31] = tested on: SF-295; assay: Cytotoxicity against human SF295 cells assessed as cell growth at 10 uM; conditions: read-out: Activity; outline: as §1

Which results are given for `Cc1cc(O)cc(-c2nn(CC#N)cc2-c2ccnc(-c3ccccc3)c2)c1`?
growth at 10 µM [1]: 53.8%; growth at 10 µM [2]: 80.7%; growth at 10 µM [3]: 84.6%; growth at 10 µM [4]: 93.5%; growth at 10 µM [5]: 59.2%; growth at 10 µM [6]: 61.8%; inhibition of growth at 10 µM [7]: 16.4%; growth at 10 µM [8]: 85.8%; growth at 10 µM [9]: 78.4%; growth at 10 µM [10]: 71.5%; growth at 10 µM [11]: 71%; growth at 10 µM [12]: 84.5%; growth at 10 µM [13]: 80.3%; growth at 10 µM [14]: 85.5%; growth at 10 µM [15]: 101%; growth at 10 µM [16]: 92.7%; growth at 10 µM [17]: 57.3%; growth at 10 µM [18]: 77.7%; growth at 10 µM [19]: 93.5%; growth at 10 µM [20]: 116%; growth at 10 µM [21]: 93.3%; growth at 10 µM [22]: 57.2%; growth at 10 µM [23]: 108%; growth at 10 µM [24]: 89.2%; growth at 10 µM [25]: 59.1%; growth at 10 µM [26]: 54%; growth at 10 µM [27]: 61.9%; growth at 10 µM [28]: 97.2%; growth at 10 µM [29]: 87.6%; growth at 10 µM [30]: 99.6%; growth at 10 µM [31]: 99.2%
